Published values from different studies.
Lines come from different studies, so protocols differ.
Matrix: plasma

For `COc1ccc([C@@H]2CN(C(=O)[C@@H](O)CO)C[C@@]2(C)[C@@H](C)O)cc1OC1CN(c2ccc(C)cn2)C1`, the AUC(0-t) was 52.7 ng·h/mL (human; oral; 0.1 mg; single dose, healthy volunteers).
The AUC(0-t) of `CCNCCCNC/C=C\CNCCCNCC` is reported as 473 ng·h/mL (human; intravenous; 150 mg; patients, infusion).
With `FC(F)(F)c1ccc(CNc2ccc(Cc3c[nH]c4ncc(Cl)cc34)cn2)cn1` the AUC(0-t) was 22300 ng·h/mL (human; oral; 800 mg; multiple doses, patients).
`C[C@@]1(c2cc(NC(=O)c3ccc(C#N)cn3)ccc2F)C=CSC(N)=N1` gave an AUC(0-t) of 231 ng·h/mL (human; oral; 3 mg; single dose).
With `CO[C@H]1CC[C@H](N2C(=O)CNc3ncc(-c4ccc(C(C)(C)O)nc4)nc32)CC1` the AUC(0-t) was 299 ng·h/mL (human; oral; 7.5 mg; multiple doses, patients).
With `CO[C@@H]1[C@H](OC(=O)N2CC(CCN3CCOCC3)C2)CC[C@]2(CO2)[C@H]1[C@@]1(C)O[C@@H]1CC=C(C)C` the AUC(0-t) was 1.21 ng·h/mL (human; subcutaneous; 0.6 mg; single dose, healthy volunteers).
`C[C@@H](Nc1cc(F)cc(F)c1)c1cc(C(=O)N(C)C)cc2c(=O)cc(N3CCOCC3)oc12` has an AUC(0-t) of 6710 ng·h/mL (human; oral; 180 mg; single dose, patients).
`COCCOc1cnc2ccn([C@H](C)c3nnc4c(F)cc(-c5cnn(C)c5)cn34)c(=O)c2c1` has an AUC(0-t) of 6940 ng·h/mL (human; oral; 50 mg; multiple doses, once daily, patients).
`Cc1nc(NC(=O)N2CCC[C@H]2C(N)=O)sc1-c1ccnc(C(C)(C)C(F)(F)F)c1` has an AUC(0-t) of 7600 ng·h/mL (human; oral; 90 mg; patients).
For `Oc1cc(O)c2c(c1)O[C@@H](c1ccc(O)c(O)c1)[C@@H](O)C2`, the AUC(0-t) was 14.2 ng·h/mL (human; oral; 100 mg; single dose).
`CCCCC1=NC2(CCCC2)C(=O)N1Cc1ccc(-c2ccccc2S(=O)(=O)Nc2noc(C)c2C)c(COCC)c1` gave an AUC(0-t) of 138000 ng·h/mL (human; oral; 800 mg; single dose, fasted, healthy volunteers).
With `CC(C)(O)c1ccccc1-c1ccc2[nH]c(/C=C/c3ccc(C(F)(F)F)cc3)nc2c1` the AUC(0-t) was 13100 ng·h/mL (male human; oral; 120 mg; single dose, fasted, healthy volunteers).
With `CCOc1ccc(Cc2cc([C@@H]3S[C@H](CO)[C@@H](O)[C@H](O)[C@H]3O)c(OC)cc2C)cc1` the AUC(0-t) was 1650 ng·h/mL (male human; oral; 5 mg; single dose, fasted, healthy volunteers).
For `O=C(O)C[C@H](O)C[C@H](O)/C=C/c1c(C2CC2)nc2ccccc2c1-c1ccc(F)cc1`, the AUC(0-t) was 243 ng·h/mL (human; oral; 2 mg; single dose, fasted, healthy volunteers, tablet).
With `NS(=O)(=O)c1ccc(NC(=O)Nc2ccc(F)cc2)cc1` the AUC(0-t) was 62200 ng·h/mL (human; oral; 500 mg; multiple doses, once daily).
`CC(C)n1cc(C#N)c2cc(-n3cc(C(=O)O)cn3)ccc21` gave an AUC(0-t) of 98800 ng·h/mL (male human; oral; 600 mg; single dose, fasted, healthy volunteers).
`COc1cc(N2CCC(N3CCN(C)CC3)CC2)ccc1Nc1ncnc(Nc2ccccc2S(=O)(=O)C(C)C)n1` gave an AUC(0-t) of 8320 ng·h/mL (human; oral; 125 mg; multiple doses, patients).
`CCOc1cc([C@@H](CS(C)(=O)=O)N2C(=O)c3cccc(NC(C)=O)c3C2=O)ccc1OC` gave an AUC(0-t) of 2190 ng·h/mL (human; oral; 30 mg; single dose, healthy volunteers).
For `COc1cc2c(Nc3ccc(Br)cc3F)ncnc2cc1OCC1CCN(C)CC1`, the AUC(0-t) was 18900 ng·h/mL (human; oral; 65 mg/m²; multiple doses, patients).
